Positions count from the first letter of the chain named. Where two headings read alike, the source gives them in different places.
Tests used:
[1] = target: T1, CLC-0 E166S mutant (Torpedo marmorata, UniProt P21564, C212S/E166S); type: cell-based; conditions: read-out: Apparent affinity (K1/2)
T1 sequence (P21564 1-805 E166S/C212S): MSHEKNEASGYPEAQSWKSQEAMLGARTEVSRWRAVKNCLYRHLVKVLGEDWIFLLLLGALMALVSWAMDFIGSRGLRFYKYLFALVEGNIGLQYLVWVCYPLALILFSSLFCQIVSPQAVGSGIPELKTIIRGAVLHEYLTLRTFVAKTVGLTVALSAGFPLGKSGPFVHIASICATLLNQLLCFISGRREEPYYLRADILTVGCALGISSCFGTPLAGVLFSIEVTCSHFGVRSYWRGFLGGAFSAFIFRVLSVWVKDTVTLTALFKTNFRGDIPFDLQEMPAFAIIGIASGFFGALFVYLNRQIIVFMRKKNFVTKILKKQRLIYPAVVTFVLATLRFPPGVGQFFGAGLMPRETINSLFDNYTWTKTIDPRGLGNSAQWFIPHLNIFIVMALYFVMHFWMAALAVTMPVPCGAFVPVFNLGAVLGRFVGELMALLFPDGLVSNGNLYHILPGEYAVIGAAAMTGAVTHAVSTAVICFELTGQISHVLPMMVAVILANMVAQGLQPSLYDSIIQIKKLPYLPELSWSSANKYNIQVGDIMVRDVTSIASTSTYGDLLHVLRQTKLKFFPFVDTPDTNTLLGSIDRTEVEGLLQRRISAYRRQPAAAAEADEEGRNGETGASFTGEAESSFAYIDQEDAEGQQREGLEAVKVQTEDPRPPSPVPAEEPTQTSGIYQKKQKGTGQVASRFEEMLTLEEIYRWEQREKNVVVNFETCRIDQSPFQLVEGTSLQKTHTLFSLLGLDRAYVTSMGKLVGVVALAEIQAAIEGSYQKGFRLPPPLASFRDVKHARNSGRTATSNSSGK
How it was run: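 CLC-0 mutants (C212S background) were lipofectamine-transfected into HEK293 cells and recorded 1–3 d later from inside-out patches. Pipette and bath contained 130 mM NaCl, 5 MgCl2, 10 HEPES and 1 EGTA (pH 7.4). Test compound was perfused onto the cytoplasmic side. A +80 mV prepulse preceded steps to steady state. The last-10-ms current was normalized to bracketing blocker-free controls and fitted to a Langmuir function for K1/2.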

[2] = target: T2, wild-type CLC-0 (E166, C212S background) (Torpedo marmorata, UniProt P21564, C212S); type: cell-based; conditions: for IC50: read-out: Apparent affinity (K1/2)
T2 sequence (P21564 1-805 C212S): T1 sequence (P21564 1-805 E166S/C212S) with S166E
How it was run: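 CLC-0 mutants in the C212S background were transfected into HEK293 cells with lipofectamine and recorded 1–3 d later as excised inside-out patches. Both sides held 130 mM NaCl, 5 mM MgCl2, 10 mM HEPES and 1 mM EGTA, pH 7.4. CPA was perfused continuously onto the cytoplasmic face. Steady-state current over the last 10 ms was normalized to bracketing blocker-free controls and fitted to a Langmuir function for K1/2. Values are mean ± SEM of ~4–6 patches.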

Row | SMILES | IC50 ([1]; −40 mV) [µM] | IC50 ([1]; −60 mV) [µM] | IC50 ([1]; −80 mV) [µM] | IC50 ([1]; −100 mV) [µM] | IC50 ([1]; −120 mV) [µM] | IC50 ([1]; −140 mV) [µM] | IC50 ([1]; −160 mV) [µM] | IC50 ([2]; −40 mV) [mM] | IC50 ([2]; −60 mV) [mM] | IC50 ([2]; −80 mV) [mM] | IC50 ([2]; −100 mV) [mM] | IC50 ([2]; −120 mV) [mM] | IC50 ([2]; −140 mV) [mM] | IC50 ([2]; −160 mV) [mM] | effect on fast gate Po-V curve ([2]; various concentrations, initial tail current)
1 | O=C(O)COc1ccc(Cl)cc1 [CPA, p-chlorophenoxy acetate] | 641 ± 36 | 342 ± 15 | 179 ± 7 | 104 ± 4 | 58 ± 3 | 35 ± 2 | 21 ± 1 | 9.37 ± 0.33 | 5.22 ± 0.23 | 2.87 ± 0.2 | 1.96 ± 0.21 | 1.57 ± 0.19 | 1.17 ± 0.19 | 1.34 ± 0.25 | –
2 | CCCCCCCC(=O)O [octanoate] | 855 ± 37 | 403 ± 22 | 198 ± 11 | 100 ± 9 | 50 ± 3 | 26 ± 3 | 16 ± 2 | 2.61 ± 0.3 | 1.29 ± 0.13 | 0.67 ± 0.05 | 0.39 ± 0.01 | 0.3 ± 0.02 | 0.26 ± 0.03 | 0.19 ± 0.04 | shifts the fast gate Po-V curve toward more depolarized voltages

Reference: paper PMC2606940 (The Journal of General Physiology, 2009)
